This is an account of results in ChEMBL document CHEMBL5376016, “Synthesis of novel rapanone derivatives via organocatalytic reductive C-alkylation: biological evaluation of antioxidant properties, in vivo zebrafish embryo toxicity, and docking studies” (RSC Med Chem, 2024).

Converted amounts (≈) assume the structure as drawn.

A short description of data set [1]: Acute toxicity in zebrafish embryo assessed as survival rate at 96 hrs post fertilization relative to control. Also on record: species or system Danio rerio; concentration or dose not given beside the values. As to conditions: in vivo. The gist of the method:
(§1)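 Lethality endpoints were coagulation and absence of heartbeat, checked by inverted microscope. Survival was compared with untreated embryos across three independent experiments; mean ± SD, ANOVA.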

Data set [2] in a line: Antioxidant activity assessed as DPPH radical scavenging activity after 30 mins by spectrophotometric analysis relative to control. Format: functional. On the set-up: concentration or dose not given beside the values. The method in brief:
(§2)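 Ascorbic acid was the reference standard. For DPPH, 0.2 mM DPPH in methanol was kept in the dark, mixed with compound at 5–160 µM (DMSO stock), and incubated 30 min in the dark at room temperature, then A517 was read. %RSA = (Ac−As)/Ac×100. Triplicate runs; IC50 taken from the plot of % scavenging versus concentration.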
For orientation: DPPH is a stable violet radical that fades when it is reduced.

Data set [3] can be described thus: Acute toxicity in zebrafish embryo assessed as morphological changes by measuring bent tail at upto 160 uM measured after 96 hrs post fertilization. On the set-up: species or system Danio rerio. The note with it: in vivo. The gist of the method:
(§3)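 Wild-type Danio rerio embryos were exposed in milli-Q water with compound dissolved in DMSO (≤0.25 v/v final). Controls were milli-Q water and water with DMSO. Embryos were held at 26.8 ± 1 °C and scored by inverted microscope at 24–96 hpf, after exposure at 160 µM, for bent spine, yolk sac edema, pericardial edema, short tail and bent tail.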

Data set [4] can be described thus: Antioxidant activity assessed as DPPH radical scavenging activity after 30 mins by spectrophotometric analysis. It counts as functional. The gist of the method: as §2
The nature of data set [5]: Acute toxicity in zebrafish embryo assessed as morphological changes by measuring pericardial edema at upto 160 uM measured after 96 hrs post fertilization. On the set-up: species or system Danio rerio. As to conditions: in vivo. The method in brief: as §3
The nature of data set [6]: Acute toxicity in zebrafish embryo assessed as morphological changes by measuring yolk sac edema at upto 160 uM measured after 96 hrs post fertilization. On the set-up: species or system Danio rerio. The note with it: in vivo. The method in brief: as §3
Data set [7] is described as follows: Acute toxicity in zebrafish embryo assessed as survival rate at 20 uM measured after 96 hrs post fertilization relative to control. On the set-up: species or system Danio rerio. As to conditions: in vivo. The gist of the method: as §1
Data set [8] is described as follows: Antioxidant activity assessed as ABTS radical scavenging activity after 6 mins by spectrophotometric analysis. It counts as functional.
The nature of data set [9]: Acute toxicity in zebrafish embryo assessed as hatching rate at 20 to 160 uM measured after 48 hrs post fertilization relative to control. Also on record: species or system Danio rerio. As to conditions: in vivo, dose 20-160 µM. The method in brief: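 Controls were water and water with 0.5% DMSO. Incubation at 26.8 ± 1 °C, 20 embryos per well. Hatching scored over 0–96 hpf under an inverted microscope. Triplicate, three independent experiments; mean ± SD; ANOVA.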

A short description of data set [10]: Acute toxicity in zebrafish embryo assessed as morphological changes by measuring bent spine at upto 160 uM measured after 96 hrs post fertilization. The note with it: in vivo. Also on record: species or system Danio rerio. The gist of the method: as §3
Data set [11] is described as follows: Acute toxicity in zebrafish embryo assessed as survival rate at 160 uM measured after 96 hrs post fertilization relative to control. As to conditions: in vivo. Also on record: species or system Danio rerio. The gist of the method:
as §1

Data set [12] is described as follows: Acute toxicity in zebrafish embryo assessed as morphological changes by measuring short tail at upto 160 uM measured after 96 hrs post fertilization. Also on record: species or system Danio rerio. As to conditions: in vivo. The method in brief: as §3
Data set [13] can be described thus: Antioxidant activity assessed as ABTS radical scavenging activity after 6 mins by spectrophotometric analysis relative to control. It counts as functional. On the set-up: concentration or dose not given beside the values.
The nature of data set [14]: Acute toxicity in zebrafish embryo assessed as morphological changes at upto 160 uM measured after 48 hrs post fertilization relative to control. Also on record: species or system Danio rerio. The note with it: in vivo. The method in brief: as §3
Data set [15] in a line: Antioxidant activity assessed as ABTS radical scavenging activity after 30 mins by spectrophotometric analysis. It counts as functional.
Data set [16] is described as follows: Antioxidant activity assessed as DPPH radical scavenging activity after 20 mins by […]. Format: functional.
Data set [17] is described as follows: Antioxidant activity assessed as ABTS radical scavenging activity after 30 mins by […]. (In general: In an ELISA, binding on a coated surface is turned into a signal by an enzyme label.)

Take `CCCCCCCCCCCC1=C(O)C(=O)C(Cc2cccc(Oc3ccccc3)c2)=C(O)C1=O`: the survival at 96 h in data set [1] (read-out: Activity) stood at 70%. For the same compound, the Activity was 80% in data set [2]; “Toxic” in data set [3]; “Toxic” in [5]; “Toxic” in [6]; 75.66% in data set [9]; “Toxic” in data set [10]. For the same compound, the Activity result in data set [12] was “Toxic”; in data set [13], 80.2%. Moreover, the figures for the IC50 in data set [4] and in data set [8] were 2880 nM and 2360 nM, respectively. Besides, in [7], the survival at 96 h, 20 µM amounted to 52%. In data set [11], the survival at 96 h, 160 µM is 70%.

Regarding `CCCCCCCCCCCC1=C(O)C(=O)C(Cc2ccc(O)cc2)=C(O)C1=O`, the survival at 96 h in data set [1] (read-out: Activity) stood at 70%. In addition, the Activity is 80% in [2], 75.66% in data set [9], “Non-Toxic” in [14] and 75.1% in [13]. Besides, the IC50 – broadly, the midpoint of a concentration-inhibition curve – in data set [4] is 2830 nM; in data set [8], 2700 nM. Besides, the survival at 96 h, 20 µM in data set [7] came out at 52%. Also, the survival at 96 h, 160 µM in data set [11] amounted to 70%.

For the compound `CCCCCCCCCCCC1=C(O)C(=O)C(Cc2ccccc2Cl)=C(O)C1=O`, in data set [1] (read-out: Survival), the survival at 96 h is above 90%. The Activity is 50.3% in [2]; “Toxic” in [3]; “Toxic” in data set [5]; “Toxic” in data set [6]; 51.33% in [9]; “Toxic” in [10]. The Activity result was “Toxic” in data set [12] and 52.1% in data set [13]. In addition, the 50% inhibitory concentration (IC50) in data set [4] was found to be 4620 nM; in data set [8], 5540 nM.

Consider `CCCCCCCCCCCC1=C(O)C(=O)C(Cc2ccccc2C)=C(O)C1=O`, for which the survival at 96 h in data set [1] (read-out: Activity) was 70%. The Activity was 80% in data set [2], 75.66% in data set [9], “Non-Toxic” in data set [14] and 80.2% in [13]. For the same compound, the IC50 in [4] was 2510 nM; in data set [8], 2050 nM. Further, the survival at 96 h, 20 µM in data set [7] is 52%. The survival at 96 h, 160 µM in data set [11] is 70%.

In the case of `CCCCCCCCCCCC1=C(O)C(=O)C(Cc2ccc(N(C)C)cc2)=C(O)C1=O`, the survival at 96 h in data set [1] (read-out: Activity) turned out to be 70%. For the same compound, the Activity in data set [2] is 71.1%; in [9] it was 75.66%; in [14], “Non-Toxic”; in [13], 75.1%. The IC50 in data set [4] was 3370 nM; in [8] it was 2910 nM. In addition, the survival at 96 h, 20 µM in data set [7] was 52%. Also, the survival at 96 h, 160 µM in data set [11] was determined as 70%.

Turning to `CCCCCCCCCCCC1=C(O)C(=O)C(Cc2ccc(C)cc2)=C(O)C1=O`, the survival at 96 h in data set [1] (read-out: Activity) stood at 70%. Moreover, the Activity in [2] is 89.4%; in data set [9], 75.66%; in data set [14], “Non-Toxic”; in data set [13], 90.3%. The 50% inhibitory concentration (IC50) in data set [4] and in data set [8] was 1810 nM in each case. Further, the survival at 96 h, 20 µM in [7] is 52%. For the same compound, the survival at 96 h, 160 µM in [11] worked out at 70%.

Regarding `CCCCCCCCCCCC1=C(O)C(=O)C(Cc2cc(OC)c(OC)c(OC)c2)=C(O)C1=O`, the survival at 96 h in data set [1] (read-out: Activity) is 70%. In addition, the Activity in data set [2] was 80%; in data set [9] it was 75.66%; in data set [14], “Non-Toxic”; in data set [13], 80.2%. Also, the IC50 is 2950 nM in [4] and 2480 nM in data set [8]. Further, the survival at 96 h, 20 µM in [7] amounted to 52%. The survival at 96 h, 160 µM in [11] was 70%.

Take `CCCCCCCCCCCC1=C(O)C(=O)C=C(O)C1=O` [EMBELIN]: in data set [1] (read-out: Activity), the survival at 96 h amounted to 70%. The Activity is 71.1% in data set [2]; “Toxic” in data set [3]; “Toxic” in data set [5]; “Toxic” in data set [6]; 75.66% in data set [9]; “Toxic” in [10]. The Activity entry is “Toxic” in data set [12] and 75.1% in data set [13]. The IC50 was 27.9 µg/mL (≈ 94.8 µM) in [15]; 3120 nM in data set [4]; 3120 nM in [8]; 0.23 µg/mL (≈ 0.781 µM) in [16]; 27.92 µg/mL (≈ 94.8 µM) in data set [17]. Also, the survival at 96 h, 20 µM in data set [7] came out at 52%. Moreover, in data set [11], the survival at 96 h, 160 µM worked out at 70%.

On to `C#Cc1ccc(CC2=C(O)C(=O)C(CCCCCCCCCCC)=C(O)C2=O)cc1`, for which the survival at 96 h in data set [1] (read-out: Survival) is above 90%. The Activity in data set [2] is 50.3%; in data set [3] it was “Toxic”; in [5] it was “Toxic”; in data set [6] it was “Toxic”; in data set [9] it was 51.33%; in data set [10], “Toxic”. Besides, the Activity entry is “Toxic” in [12] and 52.1% in data set [13]. In addition, the IC50 was determined as 4900 nM in data set [4] and 4720 nM in [8].

In the case of `CCCCCCCCCCCC1=C(O)C(=O)C(Cc2ccc(OC)cc2)=C(O)C1=O`, in data set [1] (read-out: Activity), the survival at 96 h was 70%. Moreover, the Activity in [2] was 71.1%; in [9], 75.66%; in data set [14], “Non-Toxic”; in [13], 80.2%. In addition, the half-maximal inhibitory concentration (IC50) in data set [4] is 3160 nM; in [8] it was 2720 nM. Also, the survival at 96 h, 20 µM in data set [7] stood at 52%. For the same compound, in data set [11], the survival at 96 h, 160 µM is 70%.
